The source made the active and inactive calls. The rule behind the calls is not given here.
Columns and labels:
[1] = Inhibition of beta-lactamase CTX-M9a using nitrocefin as substrate after 30 mins by spectrophotometric analysis
How it was run: (§1)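 Substrate level differed between class A and class C enzymes. Fraction inhibited was taken as the rate with inhibitor over the rate without. IC50 was read from log[inhibitor] dose–response curves.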

[2] = Inhibition of beta-lactamase CMY-2 using nitrocefin as substrate after 30 mins by spectrophotometric analysis; how it was run: as §1
Beta-lactamase = Beta-lactamase (Enterobacter cloacae, UniProt P05364); test: Inhibition of Enterobacter cloacae P99 beta-lactamase AmpC P99 using nitrocefin as substrate after 30 mins by spectrophotometric analysis; how it was run: as §1
Sequence of Beta-lactamase (P05364 whole entry): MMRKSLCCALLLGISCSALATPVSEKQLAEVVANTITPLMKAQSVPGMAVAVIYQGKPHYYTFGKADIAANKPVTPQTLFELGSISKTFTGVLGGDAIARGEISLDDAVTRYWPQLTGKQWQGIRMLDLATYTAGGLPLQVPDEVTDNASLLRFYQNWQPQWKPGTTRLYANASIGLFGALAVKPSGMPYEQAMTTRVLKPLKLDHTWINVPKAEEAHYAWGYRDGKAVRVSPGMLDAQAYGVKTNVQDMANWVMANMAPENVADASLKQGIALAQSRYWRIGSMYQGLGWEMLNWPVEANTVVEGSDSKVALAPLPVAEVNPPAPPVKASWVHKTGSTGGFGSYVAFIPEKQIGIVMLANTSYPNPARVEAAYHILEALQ

[3] = Inhibition of beta-lactamase TEM1 using nitrocefin as substrate after 30 mins by spectrophotometric analysis; how it was run: as §1
[4] = Inhibition of beta-lactamase CMY-2 expressed in Escherichia coli SYN2549 assessed as potentiation of ceftazidime-mediated antibacterial activity at 8 ug/ml
[5] = molecular target: Beta-lactamase (Enterobacter cloacae) (UniProt P05364); test: Inhibition of Enterobacter cloacae P99 beta-lactamase AmpC P99 assessed as potentiation of ceftazidime-mediated antibacterial activity at 8 ug/ml
Sequence of Beta-lactamase (Enterobacter cloacae) (P05364 21-381 limits assumed): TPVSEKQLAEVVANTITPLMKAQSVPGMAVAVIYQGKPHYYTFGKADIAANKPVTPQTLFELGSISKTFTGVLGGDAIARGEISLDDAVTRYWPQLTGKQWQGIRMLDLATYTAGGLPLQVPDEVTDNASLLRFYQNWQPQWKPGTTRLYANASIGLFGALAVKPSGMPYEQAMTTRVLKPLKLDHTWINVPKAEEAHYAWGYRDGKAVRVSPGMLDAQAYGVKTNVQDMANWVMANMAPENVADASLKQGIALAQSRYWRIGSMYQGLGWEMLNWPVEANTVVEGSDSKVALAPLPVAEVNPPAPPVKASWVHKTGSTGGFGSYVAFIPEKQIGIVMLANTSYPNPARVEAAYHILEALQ

| Structure (SMILES) | Ki [1] [µM] | Ki [2] [µM] | Ki (Beta-lactamase) [µM] | Ki [3] [µM] | Activity [4] | Activity [5] |
| --- | --- | --- | --- | --- | --- | --- |
| [O-][S+](c1ccccc1)c1ccc2c(c1)B(O)OC2 (stereo unspecified) | > 32 | 59.3 | 58 | 4.87 | – | – |
| OB1OCc2ccc(Cc3ccccc3)cc21 | > 32 | 25.6 | 19.8 | > 37 | – | – |
| O=C(Nc1ccc2c(c1)B(O)OC2)c1ccccc1 | > 32 | > 138 | 46.6 | > 37 | – | – |
| CN(C)Cc1ccc(Oc2ccc3c(c2)B(O)OC3)cc1 | – | – | 40.6 | – | – | – |
| OB1OCc2ccc(Oc3cccc(O)c3)cc21 | 0.816 | 3.12 | – | – | – | – |
| O=C(ONc1ccccc1)c1ccc2c(c1)B(O)OC2 | > 32 | 13.8 | 16 | > 37 | – | – |
| OB1OCc2ccc(Sc3ccccc3)cc21 | > 32 | 12.7 | 9.09 | 1.76 | – | – |
| O=C(c1ccccc1)c1ccc2c(c1)B(O)OC2 | > 32 | 46.9 | 28.5 | 10.6 | – | – |
| O=S(=O)(c1ccccc1)c1ccc2c(c1)B(O)OC2 | > 32 | 108 | 63.2 | 11.2 | – | – |
| NCc1ccc(Oc2ccc3c(c2)B(O)OC3)cc1 | – | – | 13.3 | – | – | – |
| Nc1ccc(Oc2ccc3c(c2)B(O)OC3)cc1 | – | – | 8.73 | – | – | – |

The next lines start with the values.

| Ki [1] [µM] | Ki [2] [µM] | Ki (Beta-lactamase) [µM] | Ki [3] [µM] | Activity [4] | Activity [5] | Structure (SMILES) |
| --- | --- | --- | --- | --- | --- | --- |
| 1.1 | 2.65 | 1.35 | 1.4 | – | – | COc1cccc(Oc2ccc3c(c2)B(O)OC3)c1 |
| > 32 | – | 0.02 | 20.4 | Active | Active | O=C(O)c1cnc(Oc2ccc3c(c2)B(O)OC3)cn1 |
| 1.89 | 1.51 | 0.71 | 1.02 | – | – | OB1OCc2ccc(Oc3ccccc3)cc21 |
| – | – | 1.44 | – | – | – | O=C(O)c1cccc(Oc2ccc3c(c2)B(O)OC3)c1 |
| > 32 | 13.8 | 4.73 | > 37 | – | – | OB1OCc2ccc(Nc3ccccc3)cc21 |
| – | – | 0.02 | – | – | – | O=C(O)c1ccc(Oc2ccc3c(c2)B(O)OC3)cc1 |
| > 32 | 8.42 | 7.28 | > 37 | – | – | OB1OCc2ccc(C(O)c3ccccc3)cc21 (stereo unspecified) |
| 1.92 | 8.43 | 8.4 | 1.36 | – | – | OCc1cccc(Oc2ccc3c(c2)B(O)OC3)c1 |
| – | – | 7.72 | – | – | – | CN(C)Cc1cccc(Oc2ccc3c(c2)B(O)OC3)c1 |
| > 32 | – | 5.55 | 3.11 | – | – | CCOC(=O)c1ccc(Oc2ccc3c(c2)B(O)OC3)cc1 |
| 8.75 | 74.5 | 2.27 | 1.08 | – | – | OB1OCc2ccc(Oc3cccc(OCc4ccccc4)c3)cc21 |
| – | – | 3.33 | – | – | – | NCc1cccc(Oc2ccc3c(c2)B(O)OC3)c1 |
| 14.1 | > 46 | 6 | 4.34 | – | – | COc1ccc(Oc2ccc3c(c2)B(O)OC3)cc1 |
| > 32 | 0.07 | 0.08 | 14.7 | – | – | O=C(O)c1cnc(Oc2ccc3c(c2)B(O)OC3)nc1 |
| 0.69 | 6.09 | 2.75 | 1.01 | – | – | Nc1cccc(Oc2ccc3c(c2)B(O)OC3)c1 |
